Only some compounds are listed: those with a hit (about 2.2% of all), similar ones and a draw of the others.
V-ATPase pH – yeast V-ATPase proton transport regulation by pHLuorin. S. cerevisiae, pHLuorin cytosolic pH fluorescence. response, % at 10 µM. 350,000 tested, 0.37% active; in the data active = response mostly above about 7.3%, no sharp cut-off; inactive = mostly below about 5.4%; also: actives read high
GalR3 antag – blocks the human galanin receptor 3; inhibition, % at 3 µM; AID 651719; O60755; 360,000 tested, 0.44% active; HEK293 GalR3-CNG cAMP membrane potential fluorescence; galR3 body fused to GalR1 C-terminus;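 active = inhibition above the screen-wide average plus 3 SD, cut at about 13% in these data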;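 also: forskolin and galanin both at EC90 stimulate the cells; cAMP rise reported by CNG channel membrane potential dye signal; 0% = forskolin plus galanin with DMSO and 100% = forskolin alone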
GAA850 FXN act – activators of GAA850 frataxin (FXN) promoter; HEK293 lucGAA850 FXN promoter luciferase reporter, 24 h; percent of 10 µM SAHA response; activation, % at 6 µM; 360,000 tested, 0.56% active; AID 540364;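 active = activation above the average of all compounds screened plus 3 SD, cutoff fixed separately per campaign, cut at about 7.5% in these data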;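 also: 0% = DMSO wells and 100% = 10 µM SAHA wells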
NR2E3 ag-1 – activates human photoreceptor nuclear receptor NR2E3; Q9Y5X4; inhibition of corepressor binding, % at 4.78 µM; GST-NR2E3/biotin-RetCOR TR-FRET, 1536-well; 320,000 tested, 0.12% active; AID 2300;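 active = percent inhibition above the cutoff of mean plus 3 SD of all tested compounds, set per screening campaign, cut at about 20% in these data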;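 also: 0% = DMSO wells and 100% = biotin wells as full block of FRET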
Target sequence (Q9Y5X4 whole entry, looked up): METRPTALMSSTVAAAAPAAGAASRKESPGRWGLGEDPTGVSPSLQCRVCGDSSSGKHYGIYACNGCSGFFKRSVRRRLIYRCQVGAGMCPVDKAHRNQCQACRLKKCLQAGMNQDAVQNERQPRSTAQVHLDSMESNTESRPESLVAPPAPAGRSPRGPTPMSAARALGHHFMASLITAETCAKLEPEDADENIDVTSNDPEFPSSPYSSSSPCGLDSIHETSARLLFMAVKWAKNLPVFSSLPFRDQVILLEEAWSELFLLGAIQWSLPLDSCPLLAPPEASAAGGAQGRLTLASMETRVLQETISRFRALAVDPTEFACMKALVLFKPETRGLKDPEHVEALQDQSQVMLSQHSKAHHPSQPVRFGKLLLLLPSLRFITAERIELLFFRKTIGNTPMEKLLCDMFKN
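System: GST-tagged NR2E3 plus biotinylated RetCOR corepressor; Amount: 1.35 nM GST-tagged NR2E3 final; Dosing: single nominal compound dose of 4.8 µM; Schedule: 5 h incubation at 4 °C; Technique: TR-FRET with europium anti-GST and streptavidin-D2, 340 nm excitation; Controls: biotin wells as high control, 0.6% DMSO wells as low control.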
NR2E3 ag-2 – human photoreceptor-specific nuclear receptor agonism; Q9Y5X4; CHO-S Gal4-NCOR/VP16-NR2E3 two-hybrid, luciferase; inhibition of corepressor binding, % at 3.98 µM; 360,000 tested, 0.35% active;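 active = inhibition above the mean of all tested compounds plus 3 SD, cut at about 70% in these data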;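 also: 0% = DMSO with NR2E3 transfected cells and 100% = cells lacking NR2E3 construct; higher means lower luciferase signal from less NR2E3 corepressor binding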
Env fusion inh – HIV envelope-mediated fusion inhibition; HeLa-JRFL Env/CEM21 cell fusion, luciferase; inhibition, % at 12.3 µM; 360,000 tested, 1.1% active; AID 651610;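 active = mean replicate inhibition score of at least 50 and every replicate individually at or above 50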;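 also: 0% = plate neutral controls and 100% = maraviroc near 300 nM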
GalR3 conf – GalR3 (human) antagonism, confirmation; shares compounds with GalR3 antag; HEK293 GalR3 CNG cAMP biosensor, membrane potential fluorescence; galR3 fused to GalR1 carboxy tail; challenged with forskolin and galanin at EC90; inhibition, % at 3 µM; 1,600 tested, 59% active;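 active = inhibition above the primary screen's cutoff, the mean inhibition of all screened compounds plus 3 SD, cut at about 13% in these data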;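 also: 0% = forskolin plus galanin and 100% = forskolin alone with DMSO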
HEK-CNG parental – counter-screen for GalR3 antagonists: nonspecific agonists in parental HEK-CNG cells | shares compounds with GalR3 antag | HEK293-CNG parental cells, cAMP membrane potential fluorescence; normalised: DMSO wells 0%, forskolin wells 100% | activation, % at 3 µM | 1,600 tested, 10% active | AID 652268; in the data active = activation above about 1.3%
Numbers without * were called inactive; / = no result given; [ ] = dose if it differs, or a comment.

SMILES	V-ATPase pH	GalR3 antag	GAA850 FXN act	NR2E3 ag-1	NR2E3 ag-2	Env fusion inh	GalR3 conf	HEK-CNG parental
O=C(NCc1ccccc1)c1cc[n+](CC(=O)c2cccs2)cc1	-1	13*	3	1	-36	19	-1	0
C[C@H]1CN([C@@H](C)CO)C(=O)c2c(c3ccccc3n2C)-c2ccccc2CO[C@H]1CN(C)C(=O)c1ccncc1	/	/	/	/	/	14[16.7 µM]	/	/
COc1ccc(/C=N/NC(=O)CN(c2ccc(OC)cc2)S(=O)(=O)c2ccccc2)cc1	0	-3	2	-1	-7	3	/	/
CCN(CC)C(=O)c1ccc(S(=O)(=O)N2CCC(c3nc4ccccc4s3)CC2)cc1	-2	-10	-5	1	29	/	/	/
COc1ccc(C(=O)CSc2nnc(Cn3cnc4ccccc43)o2)cc1	2	95*	-6	1	10	106*	111*	-1
COC(=O)CSc1nc(N)c(C#N)c(-c2ccc(O)cc2)c1C#N	-1	45*	4	-2	-46	10	74*	1
COCCNC(=O)C[C@H]1CC[C@@H]2[C@H](COc3ccc(NC(C)=O)cc3C(=O)N2C)O1	/	/	/	/	/	-4[16.7 µM]	/	/
C[C@H]1CNC(=O)c2c(C(=O)N(C)Cc3ccccc3)ncn21	/	-5	/	/	/	18	/	/
COc1cccc(S(=O)(=O)N(C)C[C@H]2Oc3ncc(C#CC(C)C)cc3C(=O)N([C@@H](C)CO)C[C@@H]2C)c1	/	/	/	/	/	-1[16.7 µM]	/	/
CC(C)c1csc(CN2CCC(CO)(Cc3cccc(F)c3)CC2)n1	-1	13*	1	1	-14	-3	-2	0
COc1ccccc1Cc1c(-c2ccco2)nc2ccc(Cl)cn12	/	28*	/	/	-17	-83	18*	0
CC(=NNC(=S)N1CCN(c2ccccn2)CC1)c1ccccn1	-3	-7	0	/	4	-5	/	/
Cc1nnc(Sc2cc(NCCCO)c([N+](=O)[O-])c3nonc23)s1	-6	21*	2	/	-30	-5	5	0
CCCCCn1c(=O)[nH]c2cc(C(=O)NC3CCN(Cc4ccccc4)CC3)ccc2c1=O	8	-9	1	-2	32	17	/	/
COc1ccc(CCNC(=O)COC(=O)/C=C/c2cccs2)cc1	-4	/	-2	0	-1	-3	0	1
COc1ccc(OC)c2[nH]c(=O)c(CCNC(C)=O)cc12	-1	1	-2	3	-32	1	/	/
Cc1ccc(CCNC(=O)C(C)n2nc(C)c3c(C)n(-c4ccccc4)nc3c2=O)cc1 (stereo not given)	-1	0	-1	-1	-4	5	/	/
CCOC(=O)c1c(C)[nH]c(C(=O)COC(=O)[C@H](C)NC(=O)c2ccccc2Cl)c1C	-2	18*	7	5	-92	11	14*	0
C/C(=N\NC(=S)Nc1cccc(C)c1)c1cccc(N)c1	-1	0	-1	0	-39	7	/	/
CCc1cccc(OCC(=O)Nc2ccc(C)c(S(=O)(=O)N3CCCCCC3)c2)c1	-2	87*	-2	-3	-15	15	80*	0
CCOC(=O)CN1C(=O)S/C(=C/c2ccc3c(c2)n(C)c(=O)n3C)C1=O	-2	-2	3	-4	-63	-40	/	/
C[C@H](CO)N1C[C@H](C)[C@H](CN(C)S(=O)(=O)c2cn(C)cn2)Oc2ccc(NC(=O)C3CCCCC3)cc2C1=O	/	/	/	/	/	19[16.7 µM]	/	/
COc1ccc(-c2cnc3c(NC=O)cc(-c4cccc(NS(C)(=O)=O)c4)cn23)cc1OC	/	59*	-4	/	19	-110	43*	0
CCCNC(=O)C[C@H]1CC[C@H]2[C@@H](COc3ccc(NS(=O)(=O)c4ccccc4C)cc3C(=O)N2C)O1	/	/	/	/	/	-20[16.7 µM]	/	/
